# From ChEMBL document CHEMBL1135769, “Design, synthesis, and biological evaluation of aryloxyethyl thiocyanate derivatives against Trypanosoma cruzi” (J Med Chem, 2002)
# Experiments:
# Trypanosoma cruzi [1] = experiment: Antiproliferative activity against epimastigote form of Trypanosoma cruzi; type: functional, organism-based
# In short: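 Y-strain epimastigotes grown at 28 °C in brain-heart infusion (37 g/L) with hemin chlorohydrate (20 mg/L) and 10% newborn calf serum. Inoculum was (2-3) × 10^6 cells/mL. Compounds were tested at 1, 10, 50 and 100 µg/mL, each in quadruplicate, with at most 1% ethanol. Growth was read as A600. Percent inhibition came from the absorbance change from start to end versus controls, and IC50 was estimated by linear and polynomial regression.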
# Trypanosoma cruzi [2] = experiment: Inhibition of growth of uM; type: functional
# In short: (§1)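 Epimastigotes (Y strain) were cultured at 28 °C in brain-heart infusion medium with hemin and 10% newborn calf serum, starting at (2-3) × 10^6 cells/mL, with at most 1% ethanol vehicle. Culture density was followed by absorbance at 600 nm. Percent growth inhibition = 100 − (ΔA drug-treated × 100 / ΔA control), where ΔA is the change from start to end of the experiment.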
# Trypanosoma cruzi [3] = experiment: Antiparasitic activity against amastigote form of Trypanosoma cruzi
# Trypanosoma cruzi [4] = experiment: Inhibitory activity towards Trypanosoma cruzi
# Trypanosoma cruzi [5] = experiment: (§2) Percent Inhibition of growth of uM; type: functional
# In short: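 Y-strain T. cruzi epimastigotes grown at 28 °C in brain-heart infusion (37 g/L) with hemin (20 mg/L) and 10% newborn calf serum. Start inoculum (2-3) × 10^6 cells/mL. Four concentrations (1, 10, 50, 100 µg/mL), each in quadruplicate, with at most 1% ethanol. Growth read as A600 at start and end; percent inhibition taken against untreated cultures. IC50 estimated by linear and polynomial regression.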
# Trypanosoma cruzi [6] = experiment: as §2; type: functional; in short: as §1; remark: listed apart in the source
# Trypanosoma cruzi [7] = experiment: Inhibition against Trypanosoma cruzi at a concentration of 70 uM; type: functional; in short: as §1
# Trypanosoma cruzi [8] = experiment: Percent Inhibition of multiplication of Trypanosoma cruzi; type: functional
# In short: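 Intracellular assay in L6E9 myoblasts irradiated with 2000 rad, seeded at 1.2 × 10^7 cells/flask in DMEM with 20% FCS and held 24 h at 35 °C. Cells infected 2 h with 5 × 10^7 Y-strain trypomastigotes/flask, then washed. Drugs added at several concentrations with 1.0 µCi [5,6-3H]uracil for 72 h. Percent inhibition of uracil uptake from mean cpm versus infected untreated cells. Host-cell toxicity checked by phase-contrast microscopy.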
smiles,measurement,setting,value
N#CSCCOc1ccccc1,IC50,Trypanosoma cruzi [1],16.8 µM
Cc1ccc(C)c(OCCOC2CCCCO2)c1 (stereo not drawn),IC50,Trypanosoma cruzi [1],> 70 µM
same,Inhibition,Trypanosoma cruzi [2],15%
Ic1ccccc1OCCOC1CCCCO1 (stereo not drawn),IC50,Trypanosoma cruzi [1],> 60 µM
same,Inhibition,Trypanosoma cruzi [2],20%
Cc1ccc(OCCOC2CCCCO2)c(C)c1 (stereo not drawn),IC50,Trypanosoma cruzi [1],> 70 µM
[N-]=[N+]=NCC(O)COc1ccc(Oc2ccccc2)cc1 (stereo not drawn),IC50,Trypanosoma cruzi [1],> 70 µM
Cc1cccc(C)c1OCCSC#N,IC50,Trypanosoma cruzi [1],13.3 µM
same,IC50,Trypanosoma cruzi [3],> 70 µM
N#CSCCOc1ccccc1I,IC50,Trypanosoma cruzi [1],18.5 µM
same,IC50,Trypanosoma cruzi [3],> 70 µM
Cc1ccc(C)c(OCCSC#N)c1,IC50,Trypanosoma cruzi [1],14.5 µM
C/C=C/c1cc(Oc2ccccc2)ccc1OCCOC1CCCCO1 (stereo not drawn),IC50,Trypanosoma cruzi [1],> 60 µM
Cc1ccc(S(=O)(=O)c2cc(Oc3ccccc3)ccc2OCCOC2CCCCO2)cc1 (stereo not drawn),IC50,Trypanosoma cruzi [1],> 70 µM
C[S+]([O-])CCCCN=C=S (stereo not drawn) [SULFORAPHANE],IC50,Trypanosoma cruzi [1],> 120 µM
same,IC50,Trypanosoma cruzi [4],15 µM
S=C(NCCOc1ccc(Oc2ccccc2)cc1)SCc1ccccc1,IC50,Trypanosoma cruzi [1],32.2 µM
same,IC50,Trypanosoma cruzi [3],> 70 µM
N#CSCCOc1ccc2c(c1)[nH]c1ccccc12,IC50,Trypanosoma cruzi [1],10.3 µM
C[S@+]([O-])CCCCN=C=S [L-SULFORAPHANE],IC50,Trypanosoma cruzi [1],102 µM
Cc1ccc(S(=O)(=O)c2cc(Oc3ccccc3)ccc2OCCSC#N)cc1,IC50,Trypanosoma cruzi [1],4.7 µM
S=C=NCCOc1ccc(Oc2ccccc2)cc1,IC50,Trypanosoma cruzi [1],15.9 µM
same,IC50,Trypanosoma cruzi [3],46.7 µM
c1ccc(Cn2c3ccccc3c3ccc(OCCOC4CCCCO4)cc32)cc1 (stereo not drawn),IC50,Trypanosoma cruzi [1],> 70 µM
[O-][S+](c1ccccc1)c1ccc(OCCOC2CCCCO2)cc1 (stereo not drawn),IC50,Trypanosoma cruzi [1],> 70 µM
Clc1ccccc1OCCOC1CCCCO1 (stereo not drawn),IC50,Trypanosoma cruzi [1],> 70 µM
same,Inhibition,Trypanosoma cruzi [2],22%
CC(C)(C)/N=C(\S)NCCOc1ccc(Oc2ccccc2)cc1,IC50,Trypanosoma cruzi [1],40.3 µM
Cc1ccc(OCCOC2CCCCO2)cc1 (stereo not drawn),IC50,Trypanosoma cruzi [1],> 70 µM
same,Inhibition,Trypanosoma cruzi [2],11%
C=CCSC(=S)NCCOc1ccc(Oc2ccccc2)cc1,IC50,Trypanosoma cruzi [1],33.3 µM
same,IC50,Trypanosoma cruzi [3],> 70 µM
Cc1ccc(OCCSC#N)c(C)c1,IC50,Trypanosoma cruzi [1],18.8 µM
same,IC50,Trypanosoma cruzi [3],5 µM
CC(=O)N1CCN(c2ccc(OCC3COC(Cn4ccnc4)(c4ccc(Cl)cc4Cl)O3)cc2)CC1 (stereo not drawn) [KETOCONAZOLE],Inhibition,Trypanosoma cruzi [5],18%
c1ccc(Oc2ccc(OCC3CN3)cc2)cc1 (stereo not drawn),IC50,Trypanosoma cruzi [1],41.5 µM
Cc1ccccc1OCCOC1CCCCO1 (stereo not drawn),IC50,Trypanosoma cruzi [1],> 70 µM
Cc1ccccc1OCCSC#N,IC50,Trypanosoma cruzi [1],16.4 µM
N#CSCCOc1ccccc1Br,IC50,Trypanosoma cruzi [1],20.2 µM
Cc1cc(C)cc(OCCOC2CCCCO2)c1 (stereo not drawn),IC50,Trypanosoma cruzi [1],> 70 µM
O=C=NCCOc1ccc(Oc2ccccc2)cc1,IC50,Trypanosoma cruzi [1],> 70 µM
same,Inhibition,Trypanosoma cruzi [6],28%
C=CCc1cc(Oc2ccccc2)ccc1OCCOC1CCCCO1 (stereo not drawn),IC50,Trypanosoma cruzi [1],> 60 µM
C=CCc1cc(Oc2ccccc2)ccc1OCCSC#N,IC50,Trypanosoma cruzi [1],> 60 µM
same,IC50,Trypanosoma cruzi [3],> 70 µM
c1ccc(Nc2ccc(OCCOC3CCCCO3)cc2)cc1 (stereo not drawn),IC50,Trypanosoma cruzi [1],31.4 µM
N#CSCCOc1ccc([S+]([O-])c2ccccc2)cc1 (stereo not drawn),IC50,Trypanosoma cruzi [1],7.7 µM
same,IC50,Trypanosoma cruzi [3],58.8 µM
Cc1cccc(C)c1OCCOC1CCCCO1 (stereo not drawn),IC50,Trypanosoma cruzi [1],> 70 µM
N#CSCCOc1ccccc1Cl,IC50,Trypanosoma cruzi [1],11.4 µM
O=C(NCCOc1ccc(Oc2ccccc2)cc1)C1CC1,IC50,Trypanosoma cruzi [1],> 70 µM
same,inhibition at 70 µM,Trypanosoma cruzi [7],31%
Cc1ccc(OCCSC#N)cc1,IC50,Trypanosoma cruzi [1],12.1 µM
CS/C(S)=N/CCOc1ccc(Oc2ccccc2)cc1,IC50,Trypanosoma cruzi [1],45.6 µM
same,IC50,Trypanosoma cruzi [3],27.4 µM
Cc1cccc(OCCSC#N)c1C,IC50,Trypanosoma cruzi [1],14.8 µM
Cc1cccc(OCCOC2CCCCO2)c1C (stereo not drawn),IC50,Trypanosoma cruzi [1],> 70 µM
c1ccc(Oc2ccc(OCCSc3ccccc3)cc2)cc1,IC50,Trypanosoma cruzi [1],62.1 µM
C/C=C/c1cc(Oc2ccccc2)ccc1OCCSC#N,IC50,Trypanosoma cruzi [1],6.8 µM
same,IC50,Trypanosoma cruzi [3],14 µM
c1ccc(CSCCOc2ccc(Oc3ccccc3)cc2)cc1,IC50,Trypanosoma cruzi [1],> 60 µM
same,Inhibition,Trypanosoma cruzi [2],41%
N#CSCCOc1ccc(Nc2ccccc2)cc1,IC50,Trypanosoma cruzi [1],3.3 µM
same,Inhibition,Trypanosoma cruzi [8],10%
same,IC50,Trypanosoma cruzi [3],41.1 µM
Cc1cc(C)cc(OCCSC#N)c1,IC50,Trypanosoma cruzi [1],19.3 µM
CSCCOc1ccc(Oc2ccccc2)cc1,IC50,Trypanosoma cruzi [1],> 100 µM
same,Inhibition,Trypanosoma cruzi [2],18%
